PubChem BioAssay
Inconclusive results are not listed.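 How the source made its calls, unless noted: active means RAM network inhibition above 8.4% in each of two replicates, 3 SD over the compound average; inconclusive means above 8.4% inhibition in only one replicate; inactive means 8.4% inhibition or less in each replicate.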

Tests used:
[1] = OD615 S. cerevisiae growth inhibition, permissive medium, pilot counter-assay, permissive growth control for S. cerevisiae lifespan shortening project (AID 705;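 active means growth inhibition above 25% in both replicates, a cutoff set 3 SD above the mean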); conditions: OD615, 24 h, at 10 µM, hits give high values
Summary of the method: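 System: Engineered DeaD yeast | Buffer or medium: SC raffinose/galactose permissive medium | Incubation: Cells pre-grown 4 h, then 24 h compound exposure, 30 °C humidified | Measured by: Absorbance (optical density) at 615 nm | Read-out: Reduction in yeast growth (OD615)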

[2] = Restrictive medium S. cerevisiae growth inhibition, OD615, pilot screen of yeast lifespan reduction project, restrictive growth control (AID 706;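 active means growth inhibition above a set limit, 3 SD over mean compound inhibition, in both replicates, cut at about 43% in these data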;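 further: modified DeaD lifespan yeast strain shifted to restrictive glucose medium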); conditions: OD615, 48 h, at 10 µM, hits give high values
Summary of the method: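 Material: modified S. cerevisiae; Medium: glucose-based CSMM-D restrictive medium; Compound dosing: one concentration, 10 µM final, 0.25% DMSO; Incubation: 48 h compound exposure at 30 °C; Measured by: OD615.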

[3] = viability gain of MRP-1-high H69AR cells under doxorubicin, pilot screen, MRP-1 activator project, CellTiter-Glo, duplicate (AID 807;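 active means viability increase at or above a cutoff of the median across tested compounds plus 3 SD, cut at about 8.5% in these data, passing the limit was not always enough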;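 further: compound pretreatment 18-22 h then 72 h combined with doxorubicin; 0% = doxorubicin alone and 100% = vehicle without doxorubicin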); conditions: H69AR viability with doxorubicin, CellTiter-Glo luminescence; at 10 µM; hits give high values
[4] = growth suppression of PTEN-deleted HCT116, pilot screen, cell-based, HCT116 clonal line, CellTiter-Glo (AID 824;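 active means viability at or below 27.92% in each of two runs, the all-compound median minus 4 SD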;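 further: 0% = 20 µM Hyamine control and 100% = vehicle cell control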); conditions: 60 h, at 10 µM, hits give low values
[5] = inhibitors of the yeast RAM network, pilot screen, dse1pr::URA3 reporter, 5-FOA selection (AID 869;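 active means inhibition over a set limit, the all-compound mean plus 3 SD, in both replicate runs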;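 further: 0% = DMSO wells with no growth and 100% = 10 µM 1-NA-PP1 with full growth; RAM network block rescues cells from 5-FOA so hits raise OD615 growth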); conditions: S. cerevisiae dse1pr::URA3 5-FOA growth, OD615, 2 d; at 10 µM; hits give high values; strain carries analog-sensitive mutant Cbk1 kinase
[6] = RAM signaling pathway blockade in yeast – S. cerevisiae, Pdr1DBD-CYC8 efflux-inhibited sensitized strain, primary screen (AID 1298);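 further: 0% = DMSO untreated cells without growth and 100% = 10 µM 1-NA-PP1 full growth; higher means more yeast growth rescued from 5-FOA killing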; conditions: S. cerevisiae cbk1-as DSE1-URA3 strain, 5-FOA growth OD615, 2 d; at 50 µM; hits give high values

c1coc(CNc2c3c(nc4ncnn24)CCCC3)c1
inactive: growth inhibition [1] 0.96% | growth inhibition [2] 6.76% | viability increase [3] -1.88% | viability [4] 93.1% | inhibition [5] -0.155% | RAM network inhibition [6] 1.39%

CCOC(=O)N1CCN(C(=O)c2oc3ccc(S(=O)(=O)N4CC(C)CC(C)C4)cc3c2C)CC1 (stereo unspecified)
inactive: growth inhibition [1] -2.93% | growth inhibition [2] 2.18% | viability increase [3] -6.37% | viability [4] 42.5% | inhibition [5] 1.43% | RAM network inhibition [6] 4.64%

CCN(CC)C(=O)CSc1nsc(SCC(=O)N(CC)CC)c1C#N
inactive: growth inhibition [1] -9.3% | growth inhibition [2] 6.27% | viability increase [3] -2.27% | viability [4] 95.3% | inhibition [5] 1.22% | RAM network inhibition [6] 6.13%

O/N=C1/C2C3CC4C5C3C1C5C1(OCCO1)C42 (stereo unspecified)
inactive: growth inhibition [1] -8.1% | growth inhibition [2] -16.9% | viability increase [3] -1.45% | viability [4] 99% | inhibition [5] 1.39% | RAM network inhibition [6] 3.89%

COc1cc(S(=O)(=O)N2CCCCCC2)c(OC)cc1Br
inactive: growth inhibition [1] 0.23% | growth inhibition [2] -10.7% | viability increase [3] -0.06% | viability [4] 77.4% | inhibition [5] -0.43% | RAM network inhibition [6] 5.23%

COCCNS(=O)(=O)c1ccc2c(c1)C(=O)c1cc(S(=O)(=O)NCCOC)ccc1-2
inactive: growth inhibition [1] -1.33% | growth inhibition [2] 0.015% | viability increase [3] -0.81% | viability [4] 96.4% | inhibition [5] 2.15% | RAM network inhibition [6] 3.45%

O=C(CSc1nc2c(c(=O)n1-c1ccc(Br)cc1)SCC2)NCc1ccco1
inactive: growth inhibition [1] -0.48% | growth inhibition [2] -1.07% | viability increase [3] -3.54% | viability [4] 77.4% | inhibition [5] 0.41% | RAM network inhibition [6] 5.24%

COCCNC(=O)C1c2ccccc2C(=O)N(CCOC)C1c1ccc(F)cc1 (stereo unspecified)
inactive: growth inhibition [1] -6.02% | growth inhibition [2] 3.31% | viability increase [3] -2.15% | viability [4] 101% | inhibition [5] 1.29% | RAM network inhibition [6] 0.46%

CCN(CC)C(=O)c1cn(C)c(=O)c2cc(OC)c(OC)cc12
inactive: growth inhibition [1] -12.1% | growth inhibition [2] -8.38% | viability increase [3] -4.4% | viability [4] 98.8% | inhibition [5] 0.515% | RAM network inhibition [6] -1.59%

Cc1ccc(C(=O)COC(=O)c2ccc(Br)o2)cc1C
inactive: growth inhibition [1] -5.44% | growth inhibition [2] -2.75% | viability increase [3] 1.02% | viability [4] 100% | inhibition [5] 2.77% | RAM network inhibition [6] 1.29%

O=C1c2ccccc2N2C(=O)c3ccccc3C2N1Cc1ccco1 (stereo unspecified)
inactive: growth inhibition [1] -9.32% | growth inhibition [2] -5.68% | viability increase [3] -4.74% | viability [4] 85.1% | inhibition [5] 3.68% | RAM network inhibition [6] 3.03%

COc1cc2[nH]c(=O)n(CCCC(=O)N3CC=C(c4ccccc4)CC3)c(=O)c2cc1OC
inactive: growth inhibition [1] -11.3% | growth inhibition [2] -6.67% | viability increase [3] -4.59% | viability [4] 80.5% | inhibition [5] 0.355% | RAM network inhibition [6] 1.8%

COc1ccccc1-n1c(SCC(=O)Nc2nnc(C)s2)nc2c(c1=O)SCC2
inactive: growth inhibition [1] -5.29% | growth inhibition [2] 3.71% | viability increase [3] -3.7% | viability [4] 80.6% | inhibition [5] 0.81% | RAM network inhibition [6] 3.59%

CCCCNc1ncnc2c1cnn2-c1ccccc1
inactive: growth inhibition [1] -4.09% | growth inhibition [2] -11.2% | viability increase [3] -6.48% | viability [4] 32.4% | inhibition [5] 1.83% | RAM network inhibition [6] -0.15%

CC(c1ccccc1F)n1cc(C(=O)NCCc2ccco2)nn1 (stereo unspecified)
inactive: growth inhibition [1] -12.9% | growth inhibition [2] -9.79% | viability increase [3] -4.02% | viability [4] 76.3% | inhibition [5] 0.72% | RAM network inhibition [6] 0.46%

CC(C)CC(NC(=O)C1CCC(C)CC1)C(=O)Nc1cccnc1 (stereo unspecified)
inactive: growth inhibition [1] -8.21% | growth inhibition [2] -12.6% | viability increase [3] -3.68% | viability [4] 89.5% | inhibition [5] 0.035% | RAM network inhibition [6] 0.05%

COc1ccc(OC(C)C(=O)Nc2cccc(OC)c2)cc1 (stereo unspecified)
inactive: growth inhibition [1] -4.58% | growth inhibition [2] -2.9% | viability increase [3] -4.64% | viability [4] 97.9% | inhibition [5] 0.625% | RAM network inhibition [6] -0.52%

Cc1ccc(CNC(=O)c2oc3ccc(S(=O)(=O)N4CCC5(CC4)OCCO5)cc3c2C)cc1
inactive: growth inhibition [1] -11% | growth inhibition [2] -10% | viability increase [3] -0.6% | viability [4] 52.6% | inhibition [5] 1.35% | RAM network inhibition [6] 2.87%

C(=C\CSc1nnnn1-c1ccccc1)/CSc1nnnn1-c1ccccc1
inactive: growth inhibition [1] -9.57% | growth inhibition [2] -3.65% | viability increase [3] -1.58% | viability [4] 87.6% | inhibition [5] 3.83% | RAM network inhibition [6] 10%

N#Cc1ccc(Sc2nc3ccccc3[nH]2)cc1C#N
inactive: growth inhibition [1] -7.23% | growth inhibition [2] 4.58% | viability increase [3] -5.02% | viability [4] 89.8% | inhibition [5] 2.44% | RAM network inhibition [6] 1.9%

CCOC(=O)c1c(NC(=O)OC)sc(C(=O)N(CC)CC)c1C
inactive: growth inhibition [1] -14.6% | growth inhibition [2] -12.4% | viability increase [3] -1.31% | viability [4] 93% | inhibition [5] 1.47% | RAM network inhibition [6] 1.79%

CCOC(=O)N1CCN(C(=O)CN(c2cccc(C)c2)S(=O)(=O)c2ccccc2)CC1
inactive: growth inhibition [1] -9.07% | growth inhibition [2] -2.69% | viability increase [3] -2.44% | viability [4] 97.8% | inhibition [5] -0.31% | RAM network inhibition [6] 0.62%

CCSc1nc2ccccc2n1CC(=O)N1CCOCC1
inactive: growth inhibition [1] -4.23% | growth inhibition [2] 1.08% | viability increase [3] -3.2% | viability [4] 92.4% | inhibition [5] 0.915% | RAM network inhibition [6] 0.98%

CCN1CCN(CCNC(=O)C2CCCN(Cc3nc(-c4cccc(Cl)c4)oc3C)C2)CC1 (stereo unspecified)
inactive: growth inhibition [1] -9.33% | growth inhibition [2] -13.1% | viability increase [3] -6.96% | viability [4] 35% | inhibition [5] -1.05% | RAM network inhibition [6] 0.71%

CC(=O)NCCOC(=O)Nc1ccncc1
inactive: growth inhibition [1] 4.58% | growth inhibition [2] -5.27% | viability increase [3] -0.91% | viability [4] 99.1% | inhibition [5] 1.32% | RAM network inhibition [6] 3.18%

COc1cc2c(C(=O)N3CCN(Cc4ccc5c(c4)OCO5)CC3)cn(C)c(=O)c2cc1OC
inactive: growth inhibition [1] -8.34% | growth inhibition [2] -4.51% | viability increase [3] -6.92% | viability [4] 95.6% | inhibition [5] 0.85% | RAM network inhibition [6] 1.29%

O=C(CSc1nc2c(c(=O)n1-c1ccc(Cl)cc1)SCC2)N1CCCC1
inactive: growth inhibition [1] 1.32% | growth inhibition [2] 24.2% | viability increase [3] -4.23% | viability [4] 101% | inhibition [5] 1.31% | RAM network inhibition [6] 0.57%

Cc1cc(S(=O)(=O)N2CCN(Cc3ccc4c(c3)OCO4)CC2)cc(C)c1N1CCCC1=O
inactive: growth inhibition [1] -10.6% | growth inhibition [2] -19.3% | viability increase [3] -3.13% | viability [4] 53.6% | inhibition [5] -0.21% | RAM network inhibition [6] 0.73%

c1ccc(CSc2nnc3c(n2)OC(c2ccco2)Nc2ccccc2-3)cc1 (stereo unspecified)
inactive: growth inhibition [1] -10.6% | growth inhibition [2] 2.27% | viability increase [3] -4.19% | viability [4] 88.8% | inhibition [5] 0.38% | RAM network inhibition [6] 7.16%

CN(C)c1ccc(NC(=S)c2ccccn2)cc1
inactive: growth inhibition [1] 4.71% | growth inhibition [2] -11.2% | viability increase [3] -8.3% | viability [4] 47.2% | inhibition [5] 1.82% | RAM network inhibition [6] 3.01%

COc1cc(C)c(C(C)C)cc1S(=O)(=O)n1cnc(C)c1
inactive: growth inhibition [1] 0.115% | growth inhibition [2] 6.4% | viability increase [3] -3.58% | viability [4] 37.8% | inhibition [5] 0.425% | RAM network inhibition [6] 4.02%

COc1ccc(S(=O)(=O)N(CCc2ccccc2)CC(=O)N2CCOCC2)cc1
inactive: growth inhibition [1] -7.4% | growth inhibition [2] -6.06% | viability increase [3] -4.39% | viability [4] 96.6% | inhibition [5] 0.965% | RAM network inhibition [6] -0.36%

COc1ccc(N(CC(=O)NCc2ccco2)S(C)(=O)=O)cc1Cl
inactive: growth inhibition [1] -14.3% | growth inhibition [2] -4.89% | viability increase [3] -3.2% | viability [4] 91.7% | inhibition [5] 2.38% | RAM network inhibition [6] 6.11%

CCNc1nc2c(c(=O)n(C)c(=O)n2C)n1Cc1ccc(Cl)cc1
inactive: growth inhibition [1] -6.92% | growth inhibition [2] -2.02% | viability increase [3] -2.02% | viability [4] 58.3% | inhibition [5] -0.48% | RAM network inhibition [6] 1.98%

Fc1cccc(Cl)c1CSc1ncn[nH]1
inactive: growth inhibition [1] -4.97% | growth inhibition [2] 10.7% | viability increase [3] 0.29% | viability [4] 85.6% | inhibition [5] 0.52% | RAM network inhibition [6] 2.05%

COC(=O)CCc1nc2ccccc2[nH]c1=O
inactive: growth inhibition [1] -6.03% | growth inhibition [2] -5.04% | viability increase [3] -0.31% | viability [4] 100% | inhibition [5] 1.4% | RAM network inhibition [6] 2.15%
